Measured values taken from ChEMBL document CHEMBL1124943, “Alkylation of DNA by C-10 of 2,7-diaminomitosene” (1990).

How the values were obtained:
Format in all cases: functional
L1210 [1] = test: Survival of L-1210 leukemia cells upon exposure to the compound for 1 hr at a concentration of 100ug/mL, measured in colony forming units.; conditions: Mus musculus, L1210, 1 h; read-out: Survival
L1210 [2] = test: Survival of L-1210 leukemia cells upon exposure to the compound for 1 hr at a concentration of 500ug/mL, measured in colony forming units.; conditions: Mus musculus, L1210, 1 h; read-out: Survival
L1210 [3] = test: Survival of L-1210 leukemia cells upon exposure to the compound for 1 hr at a concentration of 50ug/mL, measured in colony forming units.; conditions: Mus musculus, L1210, 1 h; read-out: Survival
L1210 [4] = test: Survival of L-1210 leukemia cells upon exposure to the compound for 1 hr at a concentration of 10ug/mL, measured in colony forming units.; conditions: Mus musculus, L1210, 1 h; read-out: Survival
L1210 [5] = test: Survival of L-1210 leukemia cells upon exposure to the compound for 1 hr at a concentration of 1ug/mL, measured in colony forming units.; conditions: Mus musculus, L1210, 1 h; read-out: Survival
Nucleic Acid [6] = test: Ability to […] breaks induced by ionozing radiation on exposure for 1 hr at a concentration of 500 ug/mL
Summary of the method: (§1)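 Murine L-1210 cells were prelabelled with [2-14C]thymidine (2.0 μCi) for 4 doublings (48 h), then chased 24 h in unlabelled medium. They were exposed 1 h at 37 °C, washed twice at 4 °C, and 10^6 cells were lysed on PVC filters (SDS/glycine/EDTA, pH 10.0). Lysates were digested 1 h with proteinase K (0.5 mg/mL), then alkaline-eluted (pH 12.1) for 15 h. First-order elution rates were converted to rad equivalents against ionizing-radiation standards. Values are the mean of three determinations, or duplicates where marked.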

Nucleic Acid [7] = test: Ability to […] breaks induced by ionozing radiation on exposure for 1 hr at a concentration of 100 ug/mL; summary of the method: as §1
Nucleic Acid [8] = test: Ability to […] breaks induced by ionozing radiation on exposure for 1 hr at a concentration of 10 ug/mL; summary of the method: as §1
Nucleic Acid [9] = test: Ability to […] breaks induced by ionozing radiation on exposure for 1 hr at a concentration of 50 ug/mL; summary of the method: as §1
Nucleic Acid [10] = test: Ability to […] breaks induced by ionozing radiation on exposure for 1 hr at a concentration of 250 ug/mL; summary of the method: as §1
L1210 [11] = test: Survival of L-1210 leukemia cells upon exposure to the compound for 1 hr at a concentration of 250ug/mL, measured in colony forming units.; conditions: Mus musculus, L1210, 1 h; read-out: Survival
[12] = tested as the 18O-labelled form

Row | SMILES | viability at 100 µg/mL (L1210 [1]) | viability at 500 µg/mL (L1210 [2]) | viability at 50 µg/mL (L1210 [3]) | viability at 10 µg/mL (L1210 [4]) | viability at 1 µg/mL (L1210 [5]) | DNA single strand breaks (Nucleic Acid [6]; [12]) | DNA single strand breaks (Nucleic Acid [7]; [12]) | DNA single strand breaks (Nucleic Acid [8]; [12]) | DNA single strand breaks (Nucleic Acid [9]; [12]) | DNA single strand breaks (Nucleic Acid [10]) | DNA single strand breaks (Nucleic Acid [6]) | viability at 250 µg/mL (L1210 [11]) | DNA single strand breaks (Nucleic Acid [7]) | DNA single strand breaks (Nucleic Acid [8]) | DNA single strand breaks (Nucleic Acid [9])
1 | CC1=C(N)C(=O)c2c(COC(N)=O)c3n(c2C1=O)CC(N)C3[18OH] (stereo not given) | 0% | 0% | 2% | 81% | 100% |  |  |  |  |  |  |  |  |  | 
2 | CC1=C(N)C(=O)c2c(COC(N)=O)c3n(c2C1=O)CC(N)C3O (stereo not given) |  |  |  |  |  | 395 rad equiv | 50 rad equiv | 0 rad equiv | 0 rad equiv |  |  |  |  |  | 
3 | CC1=C(N)C(=O)c2c(COC(N)=O)c3n(c2C1=O)CC(N)C3 (stereo not given) | 8% | 0% | 43% | 100% |  |  |  |  |  | 470 rad equiv | 535 rad equiv | 0.9% | 320 rad equiv | 0 rad equiv | 110 rad equiv
4 | COS(C)(=O)=O [METHANESULFONIC ACID METHYL ESTER] | 0.2% |  | 32% | 100% |  |  |  |  |  |  |  |  | 2150 rad equiv | 583 rad equiv | 935 rad equiv
